# How the values were obtained:
# [1] = species: Rattus norvegicus; assay: Saluretic activity in the rat measured as concentration of Na+ in urine; type: functional
# Method in brief: (§1)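 Rats deprived of food 24 h, water ad libitum, dosed 50 mg/kg by stomach tube as suspension in 2% starch, no extra water load. Groups of three in diuresis funnels; urine over first 5 h collected. Na⁺ and K⁺ by flame photometry, Cl⁻ argentometrically; expressed as mequiv/kg.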
# [2] = species: Rattus norvegicus; assay: Diuretic activity in the rats, determined by a modified Lipschitz test; type: functional, Urine
# Method in brief: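 Modified Lipschitz test: rats deprived of water 24 h, grouped in threes of similar weight in diuresis funnels. Oral dose of 50 mg/kg, suspended in 2% starch solution, by stomach tube.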
# [3] = species: Rattus norvegicus; assay: Saluretic activity in the rat measured as concentration of K+ in urine; type: functional; method in brief: as §1
# [4] = species: Rattus norvegicus; assay: Saluretic activity in the rat measured as concentration of chloride in urine; type: functional; method in brief: as §1
structure (smiles),measurement,setting,value
NC(CO)(CO)CO.NS(=O)(=O)c1cc(S(=O)(=O)O)c(NCc2ccco2)cc1Oc1ccccc1,Saluretic activity,[1],5.8 m equiv 5hr-1 kg-1
same,Diuretic activity,[2],4.1 mL/kg
same,Saluretic activity,[3],2.2 m equiv 5hr-1 kg-1
same,Saluretic activity,[4],7.8 m equiv 5hr-1 kg-1
NS(=O)(=O)c1cc(S(=O)(=O)[O-])c(NCC2CCCO2)cc1Cl.[Na+] (stereo not drawn),Saluretic activity,[1],0.4 m equiv 5hr-1 kg-1
same,Diuretic activity,[2],0.4 mL/kg
same,Saluretic activity,[3],0.4 m equiv 5hr-1 kg-1
same,Saluretic activity,[4],0.5 m equiv 5hr-1 kg-1
CN(Cc1ccco1)c1cc(Cl)c(S(N)(=O)=O)cc1S(=O)(=O)[O-].[Na+],Saluretic activity,[1],0.8 m equiv 5hr-1 kg-1
same,Diuretic activity,[2],0.8 mL/kg
same,Saluretic activity,[3],0.5 m equiv 5hr-1 kg-1
same,Saluretic activity,[4],0.8 m equiv 5hr-1 kg-1
NS(=O)(=O)c1cc(S(=O)(=O)[O-])c(NCc2ccncc2)cc1Cl.[Na+],Saluretic activity,[1],0.1 m equiv 5hr-1 kg-1
same,Diuretic activity,[2],0.2 mL/kg
same,Saluretic activity,[3],0.4 m equiv 5hr-1 kg-1
same,Saluretic activity,[4],0.1 m equiv 5hr-1 kg-1
NS(=O)(=O)c1cc(S(=O)(=O)[O-])c(NCc2ccco2)cc1Oc1ccc(Cl)cc1.[K+],Saluretic activity,[1],5.1 m equiv 5hr-1 kg-1
same,Diuretic activity,[2],2.2 mL/kg
same,Saluretic activity,[3],2 m equiv 5hr-1 kg-1
same,Saluretic activity,[4],6.4 m equiv 5hr-1 kg-1
NS(=O)(=O)c1cc(S(=O)(=O)[O-])c(NCc2ccco2)cc1S(=O)(=O)C1CCCCCC1.[Na+],Saluretic activity,[1],8.9 m equiv 5hr-1 kg-1
same,Diuretic activity,[2],4 mL/kg
same,Saluretic activity,[3],2.8 m equiv 5hr-1 kg-1
same,Saluretic activity,[4],9.9 m equiv 5hr-1 kg-1
NS(=O)(=O)c1cc(S(=O)(=O)[O-])c(Oc2ccccc2)cc1NCc1ccco1.[K+],Saluretic activity,[1],0.8 m equiv 5hr-1 kg-1
same,Diuretic activity,[2],0.8 mL/kg
same,Saluretic activity,[3],1 m equiv 5hr-1 kg-1
same,Saluretic activity,[4],0.8 m equiv 5hr-1 kg-1
CN(c1ccccc1)c1cc(NCc2ccco2)c(S(=O)(=O)[O-])cc1S(N)(=O)=O.[K+],Saluretic activity,[1],6.3 m equiv 5hr-1 kg-1
same,Diuretic activity,[2],3.1 mL/kg
same,Saluretic activity,[3],1.7 m equiv 5hr-1 kg-1
same,Saluretic activity,[4],7.4 m equiv 5hr-1 kg-1
Nc1cc(Oc2ccccc2)c(S(N)(=O)=O)cc1S(=O)(=O)[O-].[K+],Saluretic activity,[1],0.5 m equiv 5hr-1 kg-1
same,Diuretic activity,[2],1 mL/kg
same,Saluretic activity,[3],1.3 m equiv 5hr-1 kg-1
same,Saluretic activity,[4],0.7 m equiv 5hr-1 kg-1
Cc1ccc(N(C)c2cc(NCc3ccco3)c(S(=O)(=O)[O-])cc2S(N)(=O)=O)cc1.[Na+],Saluretic activity,[1],1.6 m equiv 5hr-1 kg-1
same,Diuretic activity,[2],1.2 mL/kg
same,Saluretic activity,[3],1.9 m equiv 5hr-1 kg-1
same,Saluretic activity,[4],2.3 m equiv 5hr-1 kg-1
NS(=O)(=O)c1cc(S(=O)(=O)[O-])c(NCc2ccco2)cc1Oc1ccccc1.[K+],Saluretic activity,[1],5 m equiv 5hr-1 kg-1
same,Diuretic activity,[2],1.8 mL/kg
same,Saluretic activity,[3],1.5 m equiv 5hr-1 kg-1
same,Saluretic activity,[4],7.1 m equiv 5hr-1 kg-1
NS(=O)(=O)c1cc(S(=O)(=O)[O-])c(NCc2ccco2)cc1S(=O)(=O)CC1CCCCC1.[Na+],Saluretic activity,[1],8.8 m equiv 5hr-1 kg-1
same,Diuretic activity,[2],4.6 mL/kg
same,Saluretic activity,[3],2.7 m equiv 5hr-1 kg-1
same,Saluretic activity,[4],10.7 m equiv 5hr-1 kg-1
NS(=O)(=O)c1cc(S(=O)(=O)[O-])c(NCc2ccco2)cc1Oc1cccc(Cl)c1.[K+],Saluretic activity,[1],3.8 m equiv 5hr-1 kg-1
same,Diuretic activity,[2],2 mL/kg
same,Saluretic activity,[3],2 m equiv 5hr-1 kg-1
same,Saluretic activity,[4],5.1 m equiv 5hr-1 kg-1
CN(C)S(=O)(=O)c1cc(S(=O)(=O)[O-])c(NCc2ccco2)cc1Oc1ccccc1.[K+],Saluretic activity,[1],0.3 m equiv 5hr-1 kg-1
same,Diuretic activity,[2],1.2 mL/kg
same,Saluretic activity,[3],1.1 m equiv 5hr-1 kg-1
same,Saluretic activity,[4],0.7 m equiv 5hr-1 kg-1
CNS(=O)(=O)c1cc(S(=O)(=O)[O-])c(NCc2ccco2)cc1N(C)c1ccccc1.[K+],Saluretic activity,[1],1.2 m equiv 5hr-1 kg-1
same,Diuretic activity,[2],1.3 mL/kg
same,Saluretic activity,[3],1.4 m equiv 5hr-1 kg-1
same,Saluretic activity,[4],1.8 m equiv 5hr-1 kg-1
NS(=O)(=O)c1cc(S(=O)(=O)[O-])c(S(=O)(=O)C2CCCCC2)cc1NCc1ccco1.[Na+],Saluretic activity,[1],0.4 m equiv 5hr-1 kg-1
same,Diuretic activity,[2],0.8 mL/kg
same,Saluretic activity,[3],1.1 m equiv 5hr-1 kg-1
same,Saluretic activity,[4],1 m equiv 5hr-1 kg-1
C1CCC(NC2CCCCC2)CC1.NS(=O)(=O)c1cc(S(=O)(=O)O)c(NCc2ccco2)cc1Oc1ccccc1,Saluretic activity,[1],0.7 m equiv 5hr-1 kg-1
same,Diuretic activity,[2],0.9 mL/kg
same,Saluretic activity,[3],1 m equiv 5hr-1 kg-1
same,Saluretic activity,[4],0.8 m equiv 5hr-1 kg-1
Cc1cccc(Oc2cc(NCc3ccco3)c(S(=O)(=O)[O-])cc2S(N)(=O)=O)c1.[K+],Saluretic activity,[1],6.7 m equiv 5hr-1 kg-1
same,Diuretic activity,[2],4.4 mL/kg
same,Saluretic activity,[3],2.2 m equiv 5hr-1 kg-1
same,Saluretic activity,[4],7.9 m equiv 5hr-1 kg-1
CC(C)(C)S(=O)(=O)c1cc(NCc2ccco2)c(S(=O)(=O)[O-])cc1S(N)(=O)=O.[K+],Saluretic activity,[1],3.3 m equiv 5hr-1 kg-1
same,Diuretic activity,[2],2.5 mL/kg
same,Saluretic activity,[3],1.8 m equiv 5hr-1 kg-1
same,Saluretic activity,[4],4.3 m equiv 5hr-1 kg-1
COc1ccccc1CNc1cc(Cl)c(S(N)(=O)=O)cc1S(=O)(=O)[O-].[Na+],Saluretic activity,[1],0.1 m equiv 5hr-1 kg-1
same,Diuretic activity,[2],0.2 mL/kg
same,Saluretic activity,[3],0.3 m equiv 5hr-1 kg-1
same,Saluretic activity,[4],0.1 m equiv 5hr-1 kg-1
NS(=O)(=O)c1cc(S(=O)(=O)[O-])c(Cl)cc1NCc1ccco1.[Na+],Saluretic activity,[1],0.5 m equiv 5hr-1 kg-1
same,Diuretic activity,[2],0.5 mL/kg
same,Saluretic activity,[3],0.9 m equiv 5hr-1 kg-1
same,Saluretic activity,[4],1 m equiv 5hr-1 kg-1
CN(c1ccccc1)c1cc(NCc2ccco2)c(S(=O)(=O)O)cc1S(N)(=O)=O.N,Saluretic activity,[1],6.8 m equiv 5hr-1 kg-1
same,Diuretic activity,[2],4.8 mL/kg
same,Saluretic activity,[3],2.1 m equiv 5hr-1 kg-1
same,Saluretic activity,[4],8.3 m equiv 5hr-1 kg-1
CN(c1cc(NCc2ccco2)c(S(=O)(=O)[O-])cc1S(N)(=O)=O)C1CCCCC1.[K+],Saluretic activity,[1],0.4 m equiv 5hr-1 kg-1
same,Diuretic activity,[2],0.8 mL/kg
same,Saluretic activity,[3],1 m equiv 5hr-1 kg-1
same,Saluretic activity,[4],0.6 m equiv 5hr-1 kg-1
NS(=O)(=O)c1cc(S(=O)(=O)[O-])c(NCc2ccco2)cc1Nc1ccc(Cl)cc1.[Na+],Saluretic activity,[1],0.4 m equiv 5hr-1 kg-1
same,Diuretic activity,[2],0.4 mL/kg
same,Saluretic activity,[3],0.4 m equiv 5hr-1 kg-1
same,Saluretic activity,[4],0.5 m equiv 5hr-1 kg-1
NS(=O)(=O)c1cc(S(=O)(=O)[O-])c(NCc2ccco2)cc1NCc1ccccc1.[K+],Saluretic activity,[1],0.8 m equiv 5hr-1 kg-1
same,Diuretic activity,[2],1 mL/kg
same,Saluretic activity,[3],0.6 m equiv 5hr-1 kg-1
same,Saluretic activity,[4],1.2 m equiv 5hr-1 kg-1
NC(N)=NC(=O)c1nc(Cl)c(N)nc1N.NS(=O)(=O)c1cc(S(=O)(=O)O)c(NCc2ccco2)cc1Oc1ccccc1,Saluretic activity,[1],3.7 m equiv 5hr-1 kg-1
same,Diuretic activity,[2],1.9 mL/kg
same,Saluretic activity,[3],0.3 m equiv 5hr-1 kg-1
same,Saluretic activity,[4],2.7 m equiv 5hr-1 kg-1
Cc1ccccc1Nc1cc(NCc2ccco2)c(S(=O)(=O)[O-])cc1S(N)(=O)=O.[Na+],Saluretic activity,[1],0.7 m equiv 5hr-1 kg-1
same,Diuretic activity,[2],0.6 mL/kg
same,Saluretic activity,[3],1 m equiv 5hr-1 kg-1
same,Saluretic activity,[4],0.6 m equiv 5hr-1 kg-1
CNS(=O)(=O)c1cc(S(=O)(=O)[O-])c(NCc2ccco2)cc1Oc1ccccc1.[K+],Saluretic activity,[1],0.8 m equiv 5hr-1 kg-1
same,Diuretic activity,[2],1.6 mL/kg
same,Saluretic activity,[3],0.8 m equiv 5hr-1 kg-1
same,Saluretic activity,[4],1 m equiv 5hr-1 kg-1
CN(Cc1ccco1)c1cc(Oc2ccccc2)c(S(N)(=O)=O)cc1S(=O)(=O)[O-].[K+],Saluretic activity,[1],0.3 m equiv 5hr-1 kg-1
same,Diuretic activity,[2],1.3 mL/kg
same,Saluretic activity,[3],1.5 m equiv 5hr-1 kg-1
same,Saluretic activity,[4],1.7 m equiv 5hr-1 kg-1
CCC(C)S(=O)(=O)c1cc(NCc2ccco2)c(S(=O)(=O)[O-])cc1S(N)(=O)=O.[Na+] (stereo not drawn),Saluretic activity,[1],6.7 m equiv 5hr-1 kg-1
same,Diuretic activity,[2],4.5 mL/kg
same,Saluretic activity,[3],1.9 m equiv 5hr-1 kg-1
same,Saluretic activity,[4],8.5 m equiv 5hr-1 kg-1
NS(=O)(=O)c1cc(S(=O)(=O)[O-])c(NCc2ccco2)cc1Nc1ccccc1Cl.[Na+],Saluretic activity,[1],0.3 m equiv 5hr-1 kg-1
same,Diuretic activity,[2],1.1 mL/kg
same,Saluretic activity,[3],0.8 m equiv 5hr-1 kg-1
same,Saluretic activity,[4],0.6 m equiv 5hr-1 kg-1
NS(=O)(=O)c1cc(S(=O)(=O)[O-])c(N(Cc2ccccc2)Cc2ccccc2)cc1Cl.[Na+],Saluretic activity,[1],0.3 m equiv 5hr-1 kg-1
same,Diuretic activity,[2],0.7 mL/kg
same,Saluretic activity,[3],0.8 m equiv 5hr-1 kg-1
same,Saluretic activity,[4],0.9 m equiv 5hr-1 kg-1
